Results pooled from the literature.
Compare with care: the assays were run in different laboratories.
Sample: plasma

SMILES | system | conditions | measurement | result
NCc1cc2c(cc1F)C(=O)N(C1CCC(=O)NC1=O)C2 (stereo not drawn) | male CD-1 mouse | intravenous, 1 mg/kg | clearance | 112 mL/min/kg
C=CCn1c(=O)c2cnc(Nc3ccc(N4CCN(C)CC4)cc3)nc2n1-c1ccc2c(n1)[C@@](O)(CC)CC2 | mouse | intravenous, 3 mg/kg | clearance | 54 mL/min/kg
CN(C)C(=O)c1cc2cnc(Nc3ccc(-c4ccc5c(=O)cc(N6CCOCC6)oc5c4)cc3)nc2n1C1CCCC1 | BALB/c mouse | oral, 20 mg/kg | CL/F | 120 mL/min/kg
Cc1ncsc1-c1ccc([C@H](CC(=O)N2CC3(C2)CN(c2ccc(C#Cc4ccc(C(=O)N5CCC(n6cc(-c7ccc8c(c7)CCN8C(=O)Cc7cccc(OC(F)(F)F)c7)c7c(N)ncnc76)CC5)cc4)cn2)C3)NC(=O)[C@@H]2C[C@@H](O)CN2C(=O)[C@@H](NC(=O)C2(F)CC2)C(C)(C)C)cc1 | male C57BL/6 mouse | intravenous, 1 mg/kg | clearance | 2.8 mL/min/kg
Cc1cc(-c2ccnc3[nH]cc(F)c23)cc(F)c1[C@@]1(O)[C@H](C)CN(C2CCS(=O)(=O)CC2)C[C@@H]1C | male CD-1 mouse | intravenous, 1 mg/kg | clearance | 5.86 mL/min/kg
O=C1CCC(N2Cc3cc(CO)c(F)cc3C2=O)C(=O)N1 (stereo not drawn) | male CD-1 mouse | intravenous, 1 mg/kg | clearance | 52.9 mL/min/kg
Oc1ccc([C@@H]2Oc3ccc(O)cc3[C@@H]3CCC[C@@H]32)cc1 | male C57BL/6 mouse | intravenous, 1 mg/kg | clearance | 1.67 mL/min
Cc1nc2ccc(OCc3ccc(C(F)(F)F)cc3)cc2[nH]1 | male BALB/c mouse | oral, 10 mg/kg | CL/F | 12.7 mL/min/kg
CCCC[C@@H](NC(=O)[C@@H](Cc1cn(C(=O)OC)c2ccccc12)NC(=O)[C@H](CC(C)(C)C)NC(=O)N1[C@H](C)CCC[C@@H]1C)C(=O)O | male CD-1 mouse | intravenous, 3 mg/kg | clearance | 222 mL/min/kg
OCc1nc2ccc(NCc3ccc(C(F)(F)F)cc3)cc2[nH]1 | male BALB/c mouse | oral, 10 mg/kg | CL/F | 61.2 mL/min/kg
Cc1ncsc1-c1ccc([C@H](C)NC(=O)[C@@H]2C[C@@H](O)CN2C(=O)[C@@H](NC(=O)CCCCCCCCCCC(=O)NCCCn2cc(-c3ccc4c(c3)CCN4C(=O)Cc3cccc(OC(F)(F)F)c3)c3c(N)ncnc32)C(C)(C)C)cc1 | mouse | intravenous, 1 mg/kg | clearance | 19.8 mL/min/kg
Cc1ccc(OCC(=O)N[C@@H](Cc2c[nH]c3ccccc23)C(=O)OC(C)C)cc1 | male Sprague-Dawley mouse | intravenous, 10 mg/kg | clearance | 5.5 mL/min/kg
Cc1ncsc1-c1ccc([C@H](C)NC(=O)[C@@H]2C[C@@H](O)CN2C(=O)[C@@H](NC(=O)CCCCCCCCC(=O)N2CCC(n3cc(-c4ccc5c(c4)CCN5C(=O)Cc4cccc(OC(F)(F)F)c4)c4c(N)ncnc43)CC2)C(C)(C)C)cc1 | male C57BL/6 mouse | intravenous, 1 mg/kg | clearance | 13.3 mL/min/kg
Cc1cc(-c2ccnc3[nH]cc(F)c23)cc(F)c1[C@@]1(O)[C@H](C)CN(C(=O)CN)C[C@@H]1C | male CD-1 mouse | intravenous, 1 mg/kg | clearance | 0.775 mL/min/kg
O=C1CCC(N2Cc3cc(C4CCN(Cc5ccccc5)CC4)ccc3C2=O)C(=O)N1 (stereo not drawn) | male CD-1 mouse | intravenous, 1 mg/kg | clearance | 48 mL/min/kg
